Consider 17 compounds from ChEMBL document CHEMBL1131233, “Synthesis and structure-activity relationships of bafilomycin A1 derivatives as inhibitors of vacuolar H+-ATPase” (J Med Chem, 1998).

Sequence of V-type proton ATPase subunit B, brain isoform (Bos taurus) (P31408 whole entry, canonical isoform): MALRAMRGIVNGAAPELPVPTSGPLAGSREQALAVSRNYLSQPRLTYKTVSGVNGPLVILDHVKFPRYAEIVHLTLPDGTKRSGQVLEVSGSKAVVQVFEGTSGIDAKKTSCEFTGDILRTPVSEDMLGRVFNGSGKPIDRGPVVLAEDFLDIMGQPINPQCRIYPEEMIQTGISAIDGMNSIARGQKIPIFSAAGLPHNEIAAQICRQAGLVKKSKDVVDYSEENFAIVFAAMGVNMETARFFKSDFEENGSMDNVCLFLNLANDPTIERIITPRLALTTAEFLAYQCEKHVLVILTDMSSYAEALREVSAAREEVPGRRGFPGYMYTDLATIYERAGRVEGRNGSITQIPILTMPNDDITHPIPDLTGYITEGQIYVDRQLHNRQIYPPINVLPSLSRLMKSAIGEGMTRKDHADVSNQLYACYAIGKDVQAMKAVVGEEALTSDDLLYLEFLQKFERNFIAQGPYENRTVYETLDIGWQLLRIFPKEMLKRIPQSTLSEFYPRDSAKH

In this assay the target is V-type proton ATPase subunit B, brain isoform (Bos taurus) (UniProt P31408). The assay can be described thus: Inhibition of V-ATPase-driven proton transport in membrane vesicles derived from bovine chromaffin granules (bCG); Potency ratio expressed as IC50 of compound/IC50 of baf A1. Summed up:
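Proton transport in bovine chromaffin granule inside-out vesicles, read by acridine orange (5 μM) fluorescence quench with 1 mM Na₂ATP, pH 7.4. IC50 from ≥3 duplicated doses by four-parameter logistic fit. Each IC50 is divided by the bafilomycin A₁ IC50 from the same experiment, to correct for membrane batch and protein level.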
As to `CO/C1=C\C(C)=C\[C@@H](C)[C@@H](O)[C@@H](C)C/C(C)=C/C=C/[C@H](OC)[C@@H]([C@@H](C)[C@@H](O)[C@H](C)[C@@]2(O)CC(=O)[C@H](C)[C@@H](C(C)C)O2)OC1=O`, the Potency ratio was 2.2.

Take `CO/C1=C\C(C)=C\[C@@H](C)C(=O)[C@@H](C)C/C(C)=C/C=C/[C@H](OC)[C@@H]([C@@H](C)[C@@H](O)[C@H](C)[C@@]2(O)C[C@@H](O)[C@H](C)[C@@H](C(C)C)O2)OC1=O`: the Potency ratio amounted to 32.

Consider `CO/C1=C\C(C)=C\[C@@H](C)[C@@H](O)[C@@H](C)C/C(C)=C/C=C/[C@H](OC)[C@@H]([C@@H](C)[C@@H](O)[C@H](C)[C@@]2(OC)C[C@@H](O)[C@H](C)[C@@H](C(C)C)O2)OC1=O`, for which the Potency ratio stood at 1.4. Take `CO/C1=C\C(C)=C\[C@@H](C)[C@@H](O)[C@@H](C)C/C(C)=C/C=C/[C@H](OC)[C@@H]([C@@H](C)[C@@H](O)[C@H](C)C(O)C[C@H](O)[C@H](C)C(O)C(C)C)OC1=O` (some centres not stated): the Potency ratio was found to be 8.2. For `CO/C1=C\C(C)=C\C(C)C(=O)[C@@H](C)C/C(C)=C/C=C/C(OC)[C@@H]([C@@H](C)C(=O)[C@H](C)C2=CC(=O)[C@H](C)[C@@H](C(C)C)O2)OC1=O` (some centres not stated) the value was 3050.

Turning to `CO/C1=C\C(C)=C\[C@@H](C)[C@@H](O)[C@@H](C)C/C(C)=C/C=C/[C@H](OC)[C@@H]([C@@H](C)[C@@H](O)[C@H](C)[C@@]2(O)C[C@@H](N3CCCCC3)[C@H](C)[C@@H](C(C)C)O2)OC1=O`, the Potency ratio came out at 6.7. For `CCCO[C@@H]1C[C@](OC)([C@@H](C)[C@H](O)[C@H](C)[C@H]2OC(=O)/C(OC)=C/C(C)=C/[C@@H](C)[C@@H](O)[C@@H](C)C/C(C)=C/C=C/[C@@H]2OC)O[C@H](C(C)C)[C@H]1C` the value was 5; for `CCO[C@@H]1C[C@](O)([C@@H](C)[C@H](O)[C@H](C)[C@H]2OC(=O)/C(OC)=C/C(C)=C/[C@@H](C)[C@@H](O)[C@@H](C)C/C(C)=C/C=C/[C@@H]2OC)O[C@H](C(C)C)[C@H]1C`, 1.2; for `CO/C1=C\C(C)=C\[C@@H](C)[C@@H](O)[C@@H](C)C/C(C)=C/C=C/[C@H](OC)[C@@H]([C@@H](C)[C@@H](O)[C@H](C)[C@@]2(O)C[C@@H](O)[C@H](C)[C@@H](C(C)C)O2)OC1=O`, 1. As for `C/C=C/CC(O)[C@@H](C)[C@H](O)[C@H](C)[C@H]1OC(=O)/C(OC)=C/C(C)=C/[C@@H](C)[C@@H](O)[C@@H](C)C/C(C)=C/C=C/[C@@H]1OC` (some centres not stated), the figure is 2.6. On to `CO/C1=C\C(C)=C\[C@@H](C)[C@@H](O)[C@@H](C)C/C(C)=C/C=C/[C@H](OC)[C@@H]([C@@H](C)[C@@H](O)[C@H](C)[C@@]2(O)C[C@@H](NC3CCCCC3)[C@H](C)[C@@H](C(C)C)O2)OC1=O`, for which the Potency ratio was 9.2.

`COC1/C=C(\C)C[C@@H](C)[C@@H](O)[C@@H](C)CC(C)/C=C/CC(OC)[C@@H]([C@@H](C)[C@@H](O)[C@H](C)[C@@]2(O)C[C@@H](O)[C@H](C)[C@@H](C(C)C)O2)OC1=O` (some centres not stated): the Potency ratio is 2110.

As to `COC(=O)/C(=C/C(C)=C/[C@@H](C)[C@@H](O)[C@@H](C)C/C(C)=C/C=C/[C@H](OC)[C@H](O)[C@@H](C)[C@@H](O)[C@H](C)[C@@]1(O)C[C@@H](O)[C@H](C)[C@@H](C(C)C)O1)OC`, the Potency ratio was determined as 330. As for `C/C=C/CC(=O)[C@@H](C)[C@H](O)[C@H](C)[C@H]1OC(=O)/C(OC)=C/C(C)=C/[C@@H](C)[C@@H](O)[C@@H](C)C/C(C)=C/C=C/[C@@H]1OC`, the figure is 21; as for `CO/C1=C\C(C)=C\[C@@H](C)[C@@H](O)[C@@H](C)C/C(C)=C/C=C/[C@H](OC)[C@@H]([C@@H](C)[C@@H](O)[C@H](C)[C@@]2(O)C[C@@H](OC)[C@H](C)[C@@H](C(C)C)O2)OC1=O`, 1.2. For the compound `CO/C1=C\C(C)=C\[C@@H](C)C(=O)[C@@H](C)C/C(C)=C/C=C/[C@H](OC)[C@@H]([C@@H](C)[C@@H](O)[C@H](C)[C@@]2(O)CC(=O)[C@H](C)[C@@H](C(C)C)O2)OC1=O`, the Potency ratio came out at 112.

For the compound `CO/C1=C\C(C)=C\[C@@H](C)[C@@H](O)[C@@H](C)C/C(C)=C/C=C/[C@H](OC)[C@@H]([C@@H](C)[C@@H](O)[C@H](C)C(=O)/C=C/[C@H](C)C(O)C(C)C)OC1=O` (some centres not stated), the Potency ratio was found to be 15.
